These results are taken from ChEMBL document CHEMBL1250448, “Inhibitor hijacking of Akt activation” (Nat Chem Biol, 2009).

For orientation: inhibition means the relative decrease from the control value, in per cent.

The target of assay [1] is Insulin receptor-related protein (Homo sapiens) (UniProt P14616). The assay is described as follows: Inhibition of INSRR at 1 uM in presence of 100 uM ATP by Select Screen kinase assay relative to untreated control. Summed up: (§1)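 Single-concentration profiling at 1 μM against a panel of 220 purified kinases, run as an outsourced SelectScreen kinase profiling service. Activity is expressed as percent inhibition.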

Assay [2] has as its system Fibroblast growth factor receptor 3 (Homo sapiens), P22607 [K650E]. The assay is described as follows: Inhibition of FGFR3 K650E mutant at 1 uM in presence of 10 uM ATP by Select Screen kinase assay relative to untreated control. In a few lines: as §1
Assay [3] deals with Protein-tyrosine kinase 6 (Homo sapiens) (UniProt Q13882). Description: Inhibition of PTK6 at 1 uM in presence of 10 uM ATP by Select Screen kinase assay relative to untreated control. In a few lines:
(§2)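 Commercial SelectScreen profiling panel of 220 purified kinases. Each kinase was tested at a single inhibitor concentration of 1 μM, and activity was expressed as percent inhibition.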

For assay [4], the target named is Tyrosine-protein kinase Fgr (Homo sapiens) (UniProt P09769). The assay is described as follows: Inhibition of FGR at 1 uM in presence of 10 uM ATP by Select Screen kinase assay relative to untreated control. Summed up:
as §1

In assay [5] the target is T1, Activin receptor type-1B (Homo sapiens) (UniProt P36896).
T1 sequence (whole entry): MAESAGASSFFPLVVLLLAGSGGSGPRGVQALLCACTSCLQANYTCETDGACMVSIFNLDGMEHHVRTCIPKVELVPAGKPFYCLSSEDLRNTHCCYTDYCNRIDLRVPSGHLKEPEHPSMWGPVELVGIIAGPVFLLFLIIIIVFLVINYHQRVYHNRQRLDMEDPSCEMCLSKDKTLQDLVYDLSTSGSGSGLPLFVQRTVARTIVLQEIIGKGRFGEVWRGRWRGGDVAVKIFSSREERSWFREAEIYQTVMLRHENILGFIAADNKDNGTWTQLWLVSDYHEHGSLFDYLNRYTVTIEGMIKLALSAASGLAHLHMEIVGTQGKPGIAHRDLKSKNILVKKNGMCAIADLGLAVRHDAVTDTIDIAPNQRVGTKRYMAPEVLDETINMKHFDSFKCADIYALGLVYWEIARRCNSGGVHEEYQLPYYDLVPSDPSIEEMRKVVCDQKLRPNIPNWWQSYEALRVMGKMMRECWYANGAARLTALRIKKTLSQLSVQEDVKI
The assay is described as follows: Inhibition of ACVR1B at 1 uM in presence of 10 uM ATP by Select Screen kinase assay relative to untreated control. Summed up:
(§3)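 Single-point screen at 1 μM against a panel of 220 purified kinases, run by Invitrogen staff as a SelectScreen profiling service. Read-out is percent inhibition of kinase activity.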

In assay [6] the target is BDNF/NT-3 growth factors receptor (Homo sapiens) (UniProt Q16620). Description: Inhibition of NTRK2 at 1 uM in presence of 10 uM ATP by Select Screen kinase assay relative to untreated control. Summed up: as §2
Assay [7] concerns the target Ephrin type-A receptor 4 (Homo sapiens) (UniProt P54764). Description: Inhibition of EPHA4 at 1 uM in presence of 100 uM ATP by Select Screen kinase assay relative to untreated control. Summed up:
as §3

The target in assay [8] is G protein-coupled receptor kinase 6 (Homo sapiens) (UniProt P43250). Description: Inhibition of GRK6 at 1 uM in presence of 10 uM ATP by Select Screen kinase assay relative to untreated control. Summed up:
as §1

For assay [9], the target named is Tyrosine-protein kinase Lck (Homo sapiens) (UniProt P06239). Description: Inhibition of LCK at 1 uM in presence of 10 uM ATP by Select Screen kinase assay relative to untreated control. Summed up:
as §1

Assay [10] concerns the target T2, Phosphorylase b kinase gamma catalytic chain, liver/testis isoform (Homo sapiens) (UniProt P15735).
T2 sequence (whole entry): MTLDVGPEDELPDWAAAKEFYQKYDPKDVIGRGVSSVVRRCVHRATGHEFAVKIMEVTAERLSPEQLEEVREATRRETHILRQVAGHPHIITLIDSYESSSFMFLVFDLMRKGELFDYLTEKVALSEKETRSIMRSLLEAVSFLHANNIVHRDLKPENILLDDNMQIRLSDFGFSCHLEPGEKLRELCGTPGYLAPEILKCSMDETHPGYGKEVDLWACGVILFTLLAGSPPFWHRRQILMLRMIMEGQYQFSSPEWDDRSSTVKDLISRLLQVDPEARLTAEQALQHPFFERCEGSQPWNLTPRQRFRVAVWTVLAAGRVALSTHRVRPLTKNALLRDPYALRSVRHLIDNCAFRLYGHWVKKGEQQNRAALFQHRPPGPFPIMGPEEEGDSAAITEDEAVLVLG
Description: Inhibition of PHKG2 at 1 uM in presence of 10 uM ATP by Select Screen kinase assay relative to untreated control. Summed up: as §2

The test system of assay [11] is Hepatocyte growth factor receptor (Homo sapiens), P08581 [M1250T]. Description: Inhibition of MET M1250T mutant at 1 uM in presence of 10 uM ATP by Select Screen kinase assay relative to untreated control. In a few lines: as §1
For assay [12], the target named is Fibroblast growth factor receptor 4 (Homo sapiens) (UniProt P22455). The assay is described as follows: Inhibition of FGFR4 at 1 uM in presence of 10 uM ATP by Select Screen kinase assay relative to untreated control. Summed up:
as §1

For assay [13], the target named is T3, Mitogen-activated protein kinase 13 (Homo sapiens) (UniProt O15264).
T3 sequence (whole entry): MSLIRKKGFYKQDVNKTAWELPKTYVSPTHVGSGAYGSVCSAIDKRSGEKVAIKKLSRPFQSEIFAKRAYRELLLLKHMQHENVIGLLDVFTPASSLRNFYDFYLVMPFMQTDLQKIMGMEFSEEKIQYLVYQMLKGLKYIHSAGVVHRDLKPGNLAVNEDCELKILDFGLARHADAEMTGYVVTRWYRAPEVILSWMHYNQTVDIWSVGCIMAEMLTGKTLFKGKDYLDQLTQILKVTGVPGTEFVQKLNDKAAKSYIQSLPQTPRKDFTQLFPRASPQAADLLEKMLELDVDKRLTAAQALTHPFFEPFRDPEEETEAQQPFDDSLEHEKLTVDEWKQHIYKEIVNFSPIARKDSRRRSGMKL
The assay is described as follows: Inhibition of MAPK13 at 1 uM in presence of 10 uM ATP by Select Screen kinase assay relative to untreated control. In a few lines: as §1

Assay [14] concerns the target Insulin-like growth factor 1 receptor (Homo sapiens) (UniProt P08069). Description: Inhibition of IGF1R at 1 uM in presence of 10 uM ATP by Select Screen kinase assay relative to untreated control. Summed up:
as §1

In assay [15] the target is Serine/threonine-protein kinase PAK 5 (Homo sapiens) (UniProt Q9P286). The assay is described as follows: Inhibition of PAK7 at 1 uM in presence of 10 uM ATP by Select Screen kinase assay relative to untreated control. Summed up: as §2
Assay [16] has as its target Casein kinase I isoform gamma-1 (Homo sapiens) (UniProt Q9HCP0). Description: Inhibition of CSNK1G1 at 1 uM in presence of 10 uM ATP by Select Screen kinase assay relative to untreated control. Summed up:
as §3

Assay [17] addresses Platelet-derived growth factor receptor alpha (Homo sapiens) (UniProt P16234). The assay is described as follows: Inhibition of PDGFRalpha at 1 uM in presence of 100 uM ATP by Select Screen kinase assay relative to untreated control. In a few lines: as §2

Sequence of Platelet-derived growth factor receptor alpha (Homo sapiens) (P16234 whole entry): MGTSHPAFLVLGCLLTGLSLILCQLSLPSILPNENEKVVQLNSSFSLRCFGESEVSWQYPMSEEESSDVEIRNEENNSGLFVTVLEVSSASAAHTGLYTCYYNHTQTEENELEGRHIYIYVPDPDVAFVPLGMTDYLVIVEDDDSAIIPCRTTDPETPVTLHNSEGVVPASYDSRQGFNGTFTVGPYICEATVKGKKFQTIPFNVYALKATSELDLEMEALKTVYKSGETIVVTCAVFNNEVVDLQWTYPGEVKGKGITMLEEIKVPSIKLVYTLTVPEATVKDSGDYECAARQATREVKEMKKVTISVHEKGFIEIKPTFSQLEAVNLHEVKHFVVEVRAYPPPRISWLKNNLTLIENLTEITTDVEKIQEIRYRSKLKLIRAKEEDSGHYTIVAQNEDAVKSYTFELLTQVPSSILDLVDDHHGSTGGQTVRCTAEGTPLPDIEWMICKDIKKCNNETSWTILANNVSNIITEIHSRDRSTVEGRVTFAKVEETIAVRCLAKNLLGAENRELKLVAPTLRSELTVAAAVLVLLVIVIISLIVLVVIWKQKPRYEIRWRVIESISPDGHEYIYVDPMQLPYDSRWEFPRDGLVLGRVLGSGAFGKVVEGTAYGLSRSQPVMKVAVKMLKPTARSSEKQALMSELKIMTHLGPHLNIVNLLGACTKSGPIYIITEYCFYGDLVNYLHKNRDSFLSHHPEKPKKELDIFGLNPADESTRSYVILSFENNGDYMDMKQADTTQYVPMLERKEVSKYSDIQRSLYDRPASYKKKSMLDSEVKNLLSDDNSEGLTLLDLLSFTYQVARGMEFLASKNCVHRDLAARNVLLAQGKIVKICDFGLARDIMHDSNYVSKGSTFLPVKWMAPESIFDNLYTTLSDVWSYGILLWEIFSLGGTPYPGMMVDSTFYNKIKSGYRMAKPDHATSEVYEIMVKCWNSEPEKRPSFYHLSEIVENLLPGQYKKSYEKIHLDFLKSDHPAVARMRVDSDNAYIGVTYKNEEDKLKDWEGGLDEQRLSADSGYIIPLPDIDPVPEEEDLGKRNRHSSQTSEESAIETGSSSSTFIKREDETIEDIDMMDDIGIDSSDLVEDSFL
Sequence of Fibroblast growth factor receptor 3 (Homo sapiens), P22607 [K650E] (P22607 whole entry K650E): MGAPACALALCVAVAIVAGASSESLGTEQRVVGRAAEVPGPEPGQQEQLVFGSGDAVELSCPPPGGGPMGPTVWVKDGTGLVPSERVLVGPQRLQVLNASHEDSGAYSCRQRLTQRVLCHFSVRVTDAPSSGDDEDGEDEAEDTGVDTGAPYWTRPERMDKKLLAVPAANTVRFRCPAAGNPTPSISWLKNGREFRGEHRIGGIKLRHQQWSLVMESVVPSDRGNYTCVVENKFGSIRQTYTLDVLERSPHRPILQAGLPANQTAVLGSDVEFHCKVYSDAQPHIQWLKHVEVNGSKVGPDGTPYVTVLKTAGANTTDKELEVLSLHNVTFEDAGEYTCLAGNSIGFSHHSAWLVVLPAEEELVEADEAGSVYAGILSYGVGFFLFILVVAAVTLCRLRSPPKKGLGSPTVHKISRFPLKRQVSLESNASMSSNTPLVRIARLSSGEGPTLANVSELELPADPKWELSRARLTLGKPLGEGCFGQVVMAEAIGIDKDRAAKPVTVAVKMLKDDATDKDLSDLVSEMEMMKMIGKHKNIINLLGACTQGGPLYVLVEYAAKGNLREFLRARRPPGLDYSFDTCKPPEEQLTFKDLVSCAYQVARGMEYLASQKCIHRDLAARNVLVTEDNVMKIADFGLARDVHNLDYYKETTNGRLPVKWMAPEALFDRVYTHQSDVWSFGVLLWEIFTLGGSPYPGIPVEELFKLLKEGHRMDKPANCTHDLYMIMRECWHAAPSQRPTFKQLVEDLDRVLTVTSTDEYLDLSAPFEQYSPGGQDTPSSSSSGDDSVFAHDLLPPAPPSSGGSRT
Sequence of Casein kinase I isoform gamma-1 (Homo sapiens) (Q9HCP0 whole entry, looked up, canonical isoform): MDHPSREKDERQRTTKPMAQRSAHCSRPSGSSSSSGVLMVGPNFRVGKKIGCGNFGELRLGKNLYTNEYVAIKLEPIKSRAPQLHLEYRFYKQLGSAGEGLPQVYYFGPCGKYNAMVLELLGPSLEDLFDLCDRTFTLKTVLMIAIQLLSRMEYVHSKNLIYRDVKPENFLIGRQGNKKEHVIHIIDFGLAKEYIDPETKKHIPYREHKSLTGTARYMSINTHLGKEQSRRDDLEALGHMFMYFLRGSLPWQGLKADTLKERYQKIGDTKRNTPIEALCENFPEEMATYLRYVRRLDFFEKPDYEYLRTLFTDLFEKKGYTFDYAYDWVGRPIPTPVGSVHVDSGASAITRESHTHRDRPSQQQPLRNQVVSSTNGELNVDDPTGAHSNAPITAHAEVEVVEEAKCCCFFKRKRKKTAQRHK
Sequence of Protein-tyrosine kinase 6 (Homo sapiens) (Q13882 whole entry, looked up): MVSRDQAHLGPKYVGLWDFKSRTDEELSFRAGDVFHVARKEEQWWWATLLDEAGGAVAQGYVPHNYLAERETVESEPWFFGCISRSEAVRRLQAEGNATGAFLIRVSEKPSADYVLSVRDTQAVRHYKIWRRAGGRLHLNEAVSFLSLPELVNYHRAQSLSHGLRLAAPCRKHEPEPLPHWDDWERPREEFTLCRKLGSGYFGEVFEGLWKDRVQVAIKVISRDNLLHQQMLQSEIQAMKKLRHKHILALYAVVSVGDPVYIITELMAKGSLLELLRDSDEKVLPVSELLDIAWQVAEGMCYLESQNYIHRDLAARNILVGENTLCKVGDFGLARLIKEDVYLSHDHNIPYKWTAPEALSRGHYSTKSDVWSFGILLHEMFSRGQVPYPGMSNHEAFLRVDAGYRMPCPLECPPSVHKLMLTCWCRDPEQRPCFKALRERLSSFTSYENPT
Sequence of Tyrosine-protein kinase Lck (Homo sapiens) (P06239 2-509 limits assumed): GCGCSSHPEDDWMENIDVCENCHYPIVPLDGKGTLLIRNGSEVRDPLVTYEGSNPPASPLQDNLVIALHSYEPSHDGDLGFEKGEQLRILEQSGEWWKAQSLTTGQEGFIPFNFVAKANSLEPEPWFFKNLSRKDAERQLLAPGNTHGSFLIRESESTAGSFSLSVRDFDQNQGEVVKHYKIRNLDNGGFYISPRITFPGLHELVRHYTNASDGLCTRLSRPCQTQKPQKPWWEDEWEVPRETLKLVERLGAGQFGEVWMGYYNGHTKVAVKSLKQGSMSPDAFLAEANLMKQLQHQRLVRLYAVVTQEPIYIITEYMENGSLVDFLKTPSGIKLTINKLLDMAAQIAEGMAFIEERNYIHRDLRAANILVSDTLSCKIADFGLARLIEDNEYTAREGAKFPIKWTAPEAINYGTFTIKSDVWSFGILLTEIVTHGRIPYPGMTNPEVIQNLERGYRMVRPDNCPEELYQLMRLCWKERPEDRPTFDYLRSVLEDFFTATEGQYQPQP
Sequence of Insulin-like growth factor 1 receptor (Homo sapiens) (P08069 31-736 limits assumed): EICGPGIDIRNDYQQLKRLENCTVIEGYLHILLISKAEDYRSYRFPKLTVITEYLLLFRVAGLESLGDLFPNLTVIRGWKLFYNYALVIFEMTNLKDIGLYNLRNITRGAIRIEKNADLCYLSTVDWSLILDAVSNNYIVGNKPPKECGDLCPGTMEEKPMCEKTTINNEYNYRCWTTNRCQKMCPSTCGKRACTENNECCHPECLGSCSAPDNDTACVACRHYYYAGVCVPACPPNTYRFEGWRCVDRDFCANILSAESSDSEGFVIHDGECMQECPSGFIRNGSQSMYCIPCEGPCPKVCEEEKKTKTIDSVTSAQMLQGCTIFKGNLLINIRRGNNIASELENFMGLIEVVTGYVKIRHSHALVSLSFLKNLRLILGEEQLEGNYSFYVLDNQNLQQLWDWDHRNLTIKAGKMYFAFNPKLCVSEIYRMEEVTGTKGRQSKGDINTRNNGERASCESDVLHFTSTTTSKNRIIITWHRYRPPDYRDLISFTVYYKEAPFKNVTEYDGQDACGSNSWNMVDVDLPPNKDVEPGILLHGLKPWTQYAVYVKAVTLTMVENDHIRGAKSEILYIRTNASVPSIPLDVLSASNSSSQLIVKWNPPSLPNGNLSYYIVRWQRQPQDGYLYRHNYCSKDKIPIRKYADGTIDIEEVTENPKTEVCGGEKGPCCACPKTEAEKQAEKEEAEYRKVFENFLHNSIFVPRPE
Sequence of Insulin-like growth factor 1 receptor (Homo sapiens) (P08069 741-1367 limits assumed): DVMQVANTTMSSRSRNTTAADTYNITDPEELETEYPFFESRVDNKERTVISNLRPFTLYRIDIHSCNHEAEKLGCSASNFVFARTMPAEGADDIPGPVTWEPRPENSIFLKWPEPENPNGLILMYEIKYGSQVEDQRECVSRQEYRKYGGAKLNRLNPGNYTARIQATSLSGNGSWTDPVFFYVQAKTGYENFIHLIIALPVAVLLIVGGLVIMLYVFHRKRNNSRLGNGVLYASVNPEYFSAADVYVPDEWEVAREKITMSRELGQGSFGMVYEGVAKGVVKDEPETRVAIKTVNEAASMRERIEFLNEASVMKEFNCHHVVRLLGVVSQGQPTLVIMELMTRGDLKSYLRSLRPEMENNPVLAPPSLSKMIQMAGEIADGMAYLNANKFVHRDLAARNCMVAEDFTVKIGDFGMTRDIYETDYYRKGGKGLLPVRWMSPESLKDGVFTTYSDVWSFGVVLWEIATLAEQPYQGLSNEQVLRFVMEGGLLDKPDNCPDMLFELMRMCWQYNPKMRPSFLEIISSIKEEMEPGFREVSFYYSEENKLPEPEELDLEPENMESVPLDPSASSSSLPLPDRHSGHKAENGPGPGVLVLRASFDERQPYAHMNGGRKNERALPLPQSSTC

Take `COc1ccccc1N1CCN(c2ncnc3[nH]nc(Br)c23)CC1`: the inhibition in assay [1] is 8%; in [2] it was 12%; in [3], 2%; in [4] it was 8%; in [5] it was -2%; in assay [6] it was 11%. Besides, the inhibition in [7] came out at 9%; in assay [8], 27%; in [9], 16%; in assay [10], 4%; in [11], 3%; in assay [12], 15%. Besides, the inhibition in assay [13] amounted to 12%; in assay [14], 10%; in [15], 1%; in assay [16], 11%; in assay [17] it was 3%.
For the compound `Cc1n[nH]c2ccc(-c3cncc(OC[C@@H](N)Cc4c[nH]c5ccccc45)c3)cc12`, the inhibition in assay [1] amounted to 1%; in [2], 8%; in assay [3], 0%; in assay [4], 36%; in assay [5] it was 0%; in assay [6], 12%. The inhibition in assay [7] is -4%; in [8], 78%; in assay [9], 14%; in [10], 11%; in [11] it was 5%; in assay [12], -2%. Moreover, the inhibition stood at 36% in assay [13]; 5% in assay [14]; 25% in assay [15]; 62% in [16]; 1% in [17].
As for `O=C(NCCCNc1nc(Nc2cccc(NC(=O)N3CCCC3)c2)ncc1I)c1cccs1`, the inhibition in assay [1] is 12%; in assay [2], 38%; in [3], 9%; in assay [4], 29%; in assay [5], 7%; in assay [6], 74%. In addition, the inhibition in assay [7] was determined as 11%; in [8], 2%; in [9], 30%; in assay [10], 28%; in assay [11], 11%; in assay [12], 29%. For the same compound, the inhibition in assay [13] turned out to be 27%; in assay [14], 10%; in [15], 25%; in assay [16], 10%; in [17], 93%.
